According to ChEMBL document CHEMBL1153109, “New potent 5-nitroindazole derivatives as inhibitors of Trypanosoma cruzi growth: synthesis, biological evaluation, and mechanism of action studies” (Bioorg Med Chem, 2009):

How the values were obtained:
Trypanosoma cruzi [1] = assay: Inhibition of parasitic respiration in Trypanosoma cruzi tulahuen epimastigotes assessed as oxygen uptake at 0.42 mM relative to control; type: functional
Trypanosoma cruzi [2] = assay: Inhibition of parasitic respiration in Trypanosoma cruzi tulahuen epimastigotes assessed as oxygen uptake at 2 mM relative to control; type: functional
Trypanosoma cruzi [3] = assay: Inhibition of parasitic respiration in Trypanosoma cruzi tulahuen epimastigotes assessed as oxygen uptake at 0.83 mM relative to control; type: functional
[4] = tested on: Radical scavenging activity; assay: Antioxidant activity assessed as DPPH radical scavenging activity; type: functional; set-up: concentration or dose not given beside the values
Summary of the method: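 Scavenging of DPPH radical measured by ESR. Reaction mixtures contain 1.0 mM dpph and 1.0 mM 5-NI, both prepared in acetonitrile. The control contains no 5-NI. Signal recorded 1 min after the start of the reaction at microwave frequency 9.72 GHz and power 20 mW.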

Trypanosoma cruzi [5] = assay: Antitrypanosomal activity against Trypanosoma cruzi CL Brener epimastigotes after 5 days; type: functional, organism-based; details: 120 h
Summary of the method: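 CL Brener epimastigotes grown at 28 °C in BHI–Tryptose with 5% FBS. Stationary-phase (10-day) cells inoculated at 1 × 10⁶ cells/mL into medium with drug from a DMSO stock (final DMSO ≤0.4%); control contains 0.4% DMSO. Growth followed by A600. Inhibition at day 5 is computed from the day 0 and day 5 absorbances relative to control. IC50 is the concentration reducing the absorbance ratio to 50%.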

Caco-2 = assay: Cytotoxicity against human Caco-2 cells at 25 uM by MTT assay; type: cell-based; details: caco-2, 25 µM
Summary of the method: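 Caco-2 cells kept in DMEM-F12 with 10% FBS, penicillin and streptomycin at 37 °C, 5% CO₂. Cells plated at 5 × 10⁴ cells/mL, then exposed to compound in PBS for 2 h. After washing, cells incubated with 0.5 mg/mL MTT for 120 min at 37 °C. Formazan dissolved in DMSO for 10 min at 37 °C and read at 540 nm.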

Trypanosoma cruzi [6] = assay: Inhibition of parasitic respiration in Trypanosoma cruzi tulahuen epimastigotes assessed as oxygen uptake at 0.104 mM relative to control; type: functional
Trypanosoma cruzi [7] = assay: Inhibition of parasitic respiration in Trypanosoma cruzi tulahuen epimastigotes assessed as oxygen uptake at 0.208 mM relative to control; type: functional

SMILES | Oxygen uptake at 420 µM (Trypanosoma cruzi [1]) [%] | Oxygen uptake at 2000 µM (Trypanosoma cruzi [2]) [%] | Oxygen uptake at 830 µM (Trypanosoma cruzi [3]) [%] | Activity [4] [%] | IC50 (Trypanosoma cruzi [5]) [µM] | Cytotoxicity (Caco-2) [%] | Oxygen uptake at 104 µM (Trypanosoma cruzi [6]) [%] | Oxygen uptake at 208 µM (Trypanosoma cruzi [7]) [%]
O=[N+]([O-])c1ccc2c(c1)c(OCc1ccccc1)nn2CCCCCBr | 100 | 38 | 100 | < 30 | 20.7 |  |  | 
COc1nn(CCCN2CCCCC2)c2ccc([N+](=O)[O-])cc12 |  |  |  | < 30 | > 25 | 0 |  | 
COc1nn(CCN(C)C)c2ccc([N+](=O)[O-])cc12 |  |  |  | < 30 | > 25 | 15 |  | 
O=[N+]([O-])c1ccc2c(c1)c(OCc1ccccc1)nn2CCN1CCOCC1 |  |  |  | < 30 | > 25 | 0 |  | 
CC(C)N(CCn1nc(OCc2ccccc2)c2cc([N+](=O)[O-])ccc21)C(C)C |  |  |  | < 30 | 9.2 | 0 |  | 
COc1nn(CCN(C(C)C)C(C)C)c2ccc([N+](=O)[O-])cc12 |  |  |  | < 30 | > 25 | 15 |  | 
O=[N+]([O-])c1ccc2c(c1)c(OCc1ccccc1)nn2CCCCCN1CCCCCC1 |  |  |  | > 40 | 10.5 | 25 |  | 
CCN(CC)CCn1nc(OC)c2cc([N+](=O)[O-])ccc21 |  |  |  | < 30 | > 25 | 0 |  | 
COc1nn(CCCN(C)C)c2ccc([N+](=O)[O-])cc12 |  |  |  | < 30 | > 25 | 29 |  | 
O=[N+]([O-])c1ccc2c(c1)c(OCc1ccccc1)nn2CCCCCCN1CCCCC1 |  |  |  | < 30 | 7.4 | 33 |  | 
COc1nn(CCN2CCCCC2)c2ccc([N+](=O)[O-])cc12 |  |  |  | < 30 | > 25 | 10 |  | 
COc1nn(CCCBr)c2ccc([N+](=O)[O-])cc12 |  |  |  | < 30 | 67.8 |  |  | 
CCN(CC)CCn1nc(OCc2ccccc2)c2cc([N+](=O)[O-])ccc21 |  |  |  | < 30 | 11.3 | 30 |  | 
O=[N+]([O-])c1ccc2c(c1)c(OCc1ccccc1)nn2CCCCCN1CCCC1 |  |  |  | < 30 | 7.5 | 25 |  | 
CN(C)CCCCCCn1nc(OCc2ccccc2)c2cc([N+](=O)[O-])ccc21 | 52 |  |  | > 40 | 9.4 | 40 | 100 | 59
O=[N+]([O-])c1ccc2c(c1)c(OCc1ccccc1)nn2CCN1CCCCC1 |  |  |  | < 30 | 8.4 | 27 |  | 
O=[N+]([O-])c1ccc2c(c1)c(OCc1ccccc1)nn2CCCCCCBr | 100 | 100 | 100 | < 30 | 19.3 |  |  | 
O=[N+]([O-])c1ccc2c(c1)c(OCc1ccccc1)nn2CCCCCN1CCc2ccccc2C1 |  |  |  | < 30 | 12.9 | 15 |  | 
COc1nn(CCN2CCOCC2)c2ccc([N+](=O)[O-])cc12 |  |  |  | < 30 | > 25 | 0 |  | 
CN(C)CCn1nc(OCc2ccccc2)c2cc([N+](=O)[O-])ccc21 | 51 |  |  | < 30 | 25 | 12 |  | 64
